Test results from ChEMBL document CHEMBL4138318, “Discovery of 5-Cyano-6-phenylpyrimidin Derivatives Containing an Acylurea Moiety as Orally Bioavailable Reversal Agents against P-Glycoprotein-Mediated Mutidrug Resistance” (J Med Chem, 2018).
The source made the active and inactive calls. The rule behind the calls is not given here.

Tests used:
[1] = Cytotoxicity against human SW620 cells assessed as survival at 2 uM after 72 hrs by MTT assay relative to control; format: cell-based, SW-620; conditions: read-out: Survival
[2] = Cytotoxicity against human SW620/AD300 cells assessed as survival at 2 uM after 72 hrs by MTT assay relative to control; format: cell-based; conditions: read-out: Survival
[3] = target: T1, ATP-dependent translocase ABCB1 (Homo sapiens, UniProt P08183); assay: Inhibition of ABCB1 in human SW620/AD300 cells assessed as potentiation of paclitaxel-induced cytotoxicity by measuring fold reduction in paclitaxel IC50 at 0.5 uM after 72 hrs by MTT assay; format: cell-based
In short: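 SW620/AD300 cells (~5×10^3/well) treated with graded paclitaxel with or without modulator (2 µM, or 0.5-2 µM in dose series; 0.1% DMSO solvent control) for 72 h; MTT (5 mg/mL stock) added 4 h, absorbance 490 nm. IC50 as mean ± SD of three independent runs; reversal fold = paclitaxel IC50 without/with modulator.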

SW620/AD300 [4] = assay: Effect on ABCB1 expression in human SW620/AD300 cells up to 4 uM after 48 hrs by Western blot analysis; format: functional, cell-based
In short: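 SW620/AD300 cells exposed to compound at 0, 1, 2 or 4 µM for 48 h, lysed, ultracentrifuged, protein quantified by BCA; equal protein run on SDS-PAGE, wet-transferred to nitrocellulose, primary antibody overnight at 4℃, secondary 2 h at room temperature, enhanced chemiluminescence detection; GAPDH as loading control.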

SW-620 = assay: Inhibition of [3H]-paclitaxel efflux in human SW620 cells up to 4 uM preincubated for 4 hrs followed by [3H]-paclitaxel addition for 2 hrs measured after 120 mins by liquid scintillation counting method; format: functional, cell-based
In short: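 After 2 h loading with 0.1 µM [3H]-paclitaxel (following 4 h compound pre-exposure), SW620 or SW620/AD300 cells moved to label-free medium for a 2 h efflux phase; samples taken at 0, 30, 60 and 120 min and radioactivity counted by liquid scintillation. Three independent assays, mean ± SD.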

[5] = target: T1, ATP-dependent translocase ABCB1; assay: Stimulation of human ABCB1 ATPase activity expressed in high-five insect cell membrane vesicles assessed as compound concentration required for 50% stimulation by colorimetric analysis; conditions: read-out: Activity
In short: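 Vanadate-sensitive ABCB1 ATPase activity in High Five insect cell membrane vesicles, measured with a commercial ATPase kit under a modified protocol; compound tested across 0-40 µM; maximal fold stimulation and concentration giving 50% stimulation derived.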

Cytochrome P450 3A4 = Cytochrome P450 3A4 (Homo sapiens, UniProt P08684); assay: Inhibition of recombinant human CYP3A4 in presence of NADPH generating system by fluorescence assay; format: ADME
[6] = target: T2, Multidrug resistance-associated protein 1 (Homo sapiens, UniProt P33527); assay: Inhibition of ABCC1 in human KB-CV60 cells assessed as potentiation of vincristine-induced cytotoxicity by measuring fold reduction in vincristine IC50 at 1 uM preincubated for 4 hrs followed by vincristine addition measured after 72 hrs by MTT assay; format: cell-based
In short: (§1)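 KB-CV60 and HEK293/ABCC1 cells (transfected line kept in 2 mg/mL G418) given graded vincristine with or without modulator for 72 h; MK571 25 µM reference; viability by MTT read at 490 nm. IC50 from three independent repeats, mean ± SD; reversal fold = vincristine IC50 ratio without/with modulator.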

[7] = target: T2, Multidrug resistance-associated protein 1; assay: Inhibition of ABCC1 (unknown origin) expressed in HEK293 cells assessed as potentiation of vincristine-induced cytotoxicity by measuring fold reduction in vincristine IC50 at 1 uM preincubated for 4 hrs followed by vincristine addition measured after 72 hrs by MTT assay; format: cell-based; in short: as §1
SW620/AD300 [8] = assay: Antitumor activity against ABCB1 overexpressing human SW620/AD300 cells xenografted in BALB/c nude mouse assessed as reduction in tumor volume at 20 mg/kg/day, po measured after 21 days; format: functional, organism-based
In short: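 Female BALB/c nude mice (18-20 g, 5-6 weeks) bearing SW620/AD300 xenografts; grouping once tumours reached 100 mm3: saline vehicle […] ip, paclitaxel 5 mg/kg every 3 days ip, test agent 20 mg/kg/day orally, or the combination. Body weight and tumour volume recorded every 2 days over 21 days; tumours excised and weighed at end.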

T2 sequence (P33527 whole entry): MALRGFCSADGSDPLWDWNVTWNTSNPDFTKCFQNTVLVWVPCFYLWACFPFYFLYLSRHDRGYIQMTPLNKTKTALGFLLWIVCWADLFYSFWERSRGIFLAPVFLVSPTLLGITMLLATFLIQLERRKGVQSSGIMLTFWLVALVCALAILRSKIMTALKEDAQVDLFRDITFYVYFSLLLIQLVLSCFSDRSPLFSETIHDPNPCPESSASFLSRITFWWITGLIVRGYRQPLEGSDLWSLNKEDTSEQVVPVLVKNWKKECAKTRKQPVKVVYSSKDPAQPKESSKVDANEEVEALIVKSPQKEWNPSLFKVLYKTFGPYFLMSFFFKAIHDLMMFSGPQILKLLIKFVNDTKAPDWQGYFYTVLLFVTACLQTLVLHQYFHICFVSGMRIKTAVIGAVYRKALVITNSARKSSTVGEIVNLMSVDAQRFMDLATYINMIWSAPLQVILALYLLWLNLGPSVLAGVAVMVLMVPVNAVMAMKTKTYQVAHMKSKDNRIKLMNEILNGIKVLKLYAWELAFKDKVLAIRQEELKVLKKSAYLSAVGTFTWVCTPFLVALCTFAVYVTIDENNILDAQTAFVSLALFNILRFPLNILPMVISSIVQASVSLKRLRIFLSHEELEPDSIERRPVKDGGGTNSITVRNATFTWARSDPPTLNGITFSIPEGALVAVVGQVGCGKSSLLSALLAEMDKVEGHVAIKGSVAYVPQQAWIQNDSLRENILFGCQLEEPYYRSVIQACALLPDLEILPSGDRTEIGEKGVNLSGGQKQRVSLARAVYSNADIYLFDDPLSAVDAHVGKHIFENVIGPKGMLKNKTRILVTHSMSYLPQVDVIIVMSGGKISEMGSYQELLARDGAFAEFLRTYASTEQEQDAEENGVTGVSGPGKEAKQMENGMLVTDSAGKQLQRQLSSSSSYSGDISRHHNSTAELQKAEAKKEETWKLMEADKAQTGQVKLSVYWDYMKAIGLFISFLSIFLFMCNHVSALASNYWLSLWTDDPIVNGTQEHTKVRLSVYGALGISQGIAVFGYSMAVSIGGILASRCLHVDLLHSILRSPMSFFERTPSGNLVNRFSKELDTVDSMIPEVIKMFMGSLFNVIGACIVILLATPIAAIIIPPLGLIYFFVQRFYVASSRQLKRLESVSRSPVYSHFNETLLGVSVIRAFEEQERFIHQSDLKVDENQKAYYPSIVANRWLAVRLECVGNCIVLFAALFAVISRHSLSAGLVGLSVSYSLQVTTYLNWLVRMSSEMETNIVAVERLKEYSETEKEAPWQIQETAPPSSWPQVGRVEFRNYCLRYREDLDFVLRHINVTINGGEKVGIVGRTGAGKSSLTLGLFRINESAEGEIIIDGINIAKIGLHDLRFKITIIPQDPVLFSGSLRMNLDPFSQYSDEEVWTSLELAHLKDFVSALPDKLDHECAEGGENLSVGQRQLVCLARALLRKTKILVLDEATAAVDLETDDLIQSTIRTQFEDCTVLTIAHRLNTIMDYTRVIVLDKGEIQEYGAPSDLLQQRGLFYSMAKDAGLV
T1 sequence (P08183 whole entry): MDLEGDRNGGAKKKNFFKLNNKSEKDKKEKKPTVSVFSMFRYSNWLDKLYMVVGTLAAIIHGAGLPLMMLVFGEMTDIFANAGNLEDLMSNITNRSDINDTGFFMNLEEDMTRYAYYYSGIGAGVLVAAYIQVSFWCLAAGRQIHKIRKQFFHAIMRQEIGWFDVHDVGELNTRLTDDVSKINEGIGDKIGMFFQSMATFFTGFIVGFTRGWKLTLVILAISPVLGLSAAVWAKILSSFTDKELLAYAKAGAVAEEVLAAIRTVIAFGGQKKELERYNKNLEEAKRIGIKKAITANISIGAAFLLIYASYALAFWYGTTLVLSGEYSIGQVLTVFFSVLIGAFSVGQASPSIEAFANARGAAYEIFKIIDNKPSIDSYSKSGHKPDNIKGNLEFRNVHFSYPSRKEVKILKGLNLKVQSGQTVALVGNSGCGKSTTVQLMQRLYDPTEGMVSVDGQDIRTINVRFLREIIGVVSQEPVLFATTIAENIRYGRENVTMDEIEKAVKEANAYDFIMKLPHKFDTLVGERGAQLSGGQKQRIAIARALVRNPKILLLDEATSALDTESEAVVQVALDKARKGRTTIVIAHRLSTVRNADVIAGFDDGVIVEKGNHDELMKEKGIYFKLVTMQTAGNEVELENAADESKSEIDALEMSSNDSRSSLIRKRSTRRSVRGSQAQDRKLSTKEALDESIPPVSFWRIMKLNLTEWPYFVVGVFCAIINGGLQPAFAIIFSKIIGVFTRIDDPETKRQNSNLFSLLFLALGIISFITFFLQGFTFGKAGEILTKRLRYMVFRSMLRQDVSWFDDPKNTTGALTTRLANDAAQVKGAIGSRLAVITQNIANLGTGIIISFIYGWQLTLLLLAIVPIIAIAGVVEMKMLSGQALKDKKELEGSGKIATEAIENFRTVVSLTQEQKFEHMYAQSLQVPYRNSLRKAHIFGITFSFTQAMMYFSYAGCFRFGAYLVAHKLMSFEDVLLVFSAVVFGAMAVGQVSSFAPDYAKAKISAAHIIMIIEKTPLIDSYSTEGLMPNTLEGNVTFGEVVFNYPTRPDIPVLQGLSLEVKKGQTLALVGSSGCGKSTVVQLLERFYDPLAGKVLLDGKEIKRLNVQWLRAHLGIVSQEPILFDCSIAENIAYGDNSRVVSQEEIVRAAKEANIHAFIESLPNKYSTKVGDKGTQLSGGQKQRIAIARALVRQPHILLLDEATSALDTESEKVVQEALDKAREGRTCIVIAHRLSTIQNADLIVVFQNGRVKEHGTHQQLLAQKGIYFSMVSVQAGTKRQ
Sequence of Cytochrome P450 3A4 (P08684 whole entry): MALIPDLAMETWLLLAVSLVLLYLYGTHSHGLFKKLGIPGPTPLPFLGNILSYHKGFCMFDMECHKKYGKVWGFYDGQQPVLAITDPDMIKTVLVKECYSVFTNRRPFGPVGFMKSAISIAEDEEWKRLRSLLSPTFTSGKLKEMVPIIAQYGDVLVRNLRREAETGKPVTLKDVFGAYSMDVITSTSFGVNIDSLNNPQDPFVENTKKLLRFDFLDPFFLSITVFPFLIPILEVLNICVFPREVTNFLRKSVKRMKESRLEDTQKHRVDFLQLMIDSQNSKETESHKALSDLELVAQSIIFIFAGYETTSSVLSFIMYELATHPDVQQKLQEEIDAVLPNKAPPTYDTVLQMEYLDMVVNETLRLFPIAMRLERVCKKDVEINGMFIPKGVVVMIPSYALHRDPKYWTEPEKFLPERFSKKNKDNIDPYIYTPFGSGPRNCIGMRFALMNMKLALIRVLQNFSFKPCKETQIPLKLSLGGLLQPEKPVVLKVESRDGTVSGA

In the case of `COc1cc(-c2nc(SCC(=O)NC(=O)Nc3ccccn3)nc(Nc3cccc(Cl)c3)c2C#N)cc(OC)c1OC`, the viability at 72 h, 2 µM [1] is reported as over 90%, the viability at 72 h, 2 µM [2] is reported as over 90% and the “fold change (FC)” value [3] is reported as 72.17. The Activity (SW620/AD300 [4]) was “inactive”, the inhibition (SW-620) was “inactive” and the EC50 [5] was 0.97 µM. The IC50 (Cytochrome P450 3A4) was 17.2 µM, the “fold change (FC)” value [6] was 1.13 and the “fold change (FC)” value [7] was 1.14. The Activity (SW620/AD300 [8]) was “inactive”.
